Assay results pooled from the literature.
Protocols differ between the studies behind these lines.

| Compound | host | sample | route | dose | notes | Cmax |
| --- | --- | --- | --- | --- | --- | --- |
| Cc1ncsc1-c1ccc(CNC(=O)[C@@H]2C[C@@H](O)CN2C(=O)[C@@H](NC(=O)CCCCCCCCCC(=O)N2CCN(CC[C@H](NC(=O)C3(N)CCN(c4ncnc5[nH]ccc45)CC3)c3ccc(Cl)cc3)CC2)C(C)(C)C)cc1 | mouse | plasma | intraperitoneal | 75 mg/kg | single dose | 10 µM |
| Cc1nc(-c2cnc(NC(C)C)n(C)c2=O)ccc1Oc1ccnc(-c2cnn(C)c2)c1 | female mouse | plasma | oral | 30 mg/kg | single dose | 9350 ng/mL |
| Cn1cnc2c(F)c(Nc3ccc(Br)cc3Cl)c(C(=O)NOCCO)cc21 | nude mouse | liver | oral | 5 mg/kg | single dose, tumour-bearing | 1340 ng/g |
| CC(C)(O)c1cn(-c2ccc(-c3ccc(CO)c(S(C)(=O)=O)c3)cc2)c(Cc2ccccc2Cl)n1 | male C57BL/6 mouse | serum | oral | 10 mg/kg |  | 3.2 µM |
| NC[C@@H]1O[C@H](O[C@H]2[C@@H](O)[C@H](O[C@@H]3[C@@H](O)[C@H](N)C[C@H](N)[C@H]3O[C@H]3O[C@H](CO)[C@@H](O)[C@H](O)[C@H]3N)O[C@@H]2CO)[C@H](N)[C@@H](O)[C@@H]1O | male BALB/c mouse | plasma | oral | 500 mg/kg |  | 690 ng/mL |
| NC(=O)c1cccc(-c2c[nH]c3ncnc(N4CCOCC4)c23)c1 | female C57BL/6 mouse | plasma | intraperitoneal | 10 mg/kg |  | 11 µM |
| CCc1cc(C(=O)NC)c2nccc(N3CCc4c(cc(Cn5ccnc5)cc4-c4cn(C)nc4C(F)(F)F)C3=O)c2c1 | male CD-1 mouse | plasma | oral | 50 mg/kg |  | 25100 ng/mL |
| COc1ccc(C(O)COc2ccc(-c3csc(-c4ccc(OCC(O)c5ccc(OC)c(OC)c5)cc4)n3)cc2)cc1OC (stereo not drawn) | C57BL/6 mouse | plasma | oral | 75 mg/kg |  | 7680 ng/mL |
| CC[C@H](C)[C@@H]1NC(=O)[C@@](C)(NC(=O)[C@H](CCCNC(=N)N)NC(=O)[C@H](CC(C)C)NC(=O)[C@@H](NC(=O)[C@H](CCC(N)=O)NC(=O)[C@H](CC(C)C)NC(C)=O)[C@@H](C)O)CCCC=CCCC[C@@](C)(C(=O)N[C@@H](CC(C)C)C(=O)N[C@@H](Cc2ccc3ccccc3c2)C(N)=O)NC(=O)[C@H](CCCNC(=N)N)NC(=O)[C@H](CCC(N)=O)NC1=O | male BALB/c mouse | plasma | intravenous | 10 mg/kg |  | 86 µM |
| COc1nc(-c2cc(C)c(N[C@@H](C)c3cc(F)cc(F)c3)nn2)ccc1-n1cnc(C)c1 | male CD-1 mouse | plasma | intravenous | 1 mg/kg | single dose | 699 ng/mL |
| CC(C)(C)c1ccc(O)c(CN(Cc2cc(C(C)(C)C)ccc2O)C2CCC(NC(N)=O)CC2)c1 (stereo not drawn) | male C57BL/6 mouse | brain | intraperitoneal | 5 mg/kg | single dose | 609 ng/g |
| CC(C)(C)c1cc(NC(=O)Nc2ccc(Oc3ccnc4[nH]c(=O)cnc34)cc2F)n(-c2ccccc2)n1 | BALB/c mouse | plasma | intravenous | 2 mg/kg |  | 38.1 µM |
| C=CC(=O)N1CC2CC(n3nc(-c4ccc(C(=O)Nc5ccccn5)cc4)c4c(N)ncnc43)CC2C1 (stereo not drawn) | SCID mouse | plasma | oral | 0.2 mg/kg |  | 10.5 ng/mL |
| CCc1ccc(Cc2cc([C@@H]3O[C@H](CO)[C@@H](O)[C@H](O)[C@H]3O)cc3c2CCC3)cc1 | male C57BL/6 mouse | plasma | intravenous | 1 mg/kg |  | 1300 ng/mL |
| CC(C)N1Cc2cc(C(F)(F)F)ncc2C2=CN=C(NCc3c(F)ccc4c3CCO4)N3C=NC(C1=O)C23 (stereo not drawn) | male CD-1 mouse | plasma | oral | 10 mg/kg |  | 5070 ng/mL |
| NC(=O)c1cc(Oc2ccc(NC(=O)Nc3ccc(Cl)c(C(F)(F)F)c3)c(F)c2)cc[n+]1[O-] | mouse | plasma | oral | 10 mg/kg | single dose | 22.9 ng/mL |
| CC=Cc1ccc(O)c(OC)c1 | mouse | brain | intranasal | 100 mg/kg |  | 4340 ng/g |
| FC(F)(F)Oc1ccc(Nc2cc(-c3cn[nH]c3)ncn2)cc1 | male BALB/c mouse | plasma | oral | 20 mg/kg |  | 3400 ng/mL |
